Source: PubChem BioAssay (Sanford-Burnham Center for Chemical Genomics)
Shown are actives, neighbours in structure and some others; about 1.7% of the full set was active somewhere.
SUMO1 PPI mod – SUMO1-SIM interaction modulation | AID 602429 | 0.33% of 360,000 active | P63165 | SUMO1 binding to a labelled peptide, TR-FRET, 1 h | inhibition, % at 20 µM; in the data active = inhibition above about 37%
STEP block – blocks human striatal-enriched tyrosine phosphatase; 0.25% of 360,000 active; P54829; recombinant STEP, OMFP fluorogenic substrate, fluorescence; inhibition, % at 20 µM;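 active = inhibition at 20 µM, scaled per plate between control wells, above about 37%, limit read from the data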;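 note: 0% = DMSO with enzyme and substrate and 100% = substrate only without enzyme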
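medium = Bis-Tris buffer pH 6.0, 2.5 mM DTT, 0.005% Tween 20 | test system = STEP (striatal-enriched tyrosine phosphatase) enzyme, cell-free | measure = normalized % inhibition | compound dosing = 20 µM, 1% DMSO | also added = 25 µM OMFP | schedule = reaction 20 min, ambient temperature | measured by = fluorescence read at 480 nm ex / 540 nm em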
LMPTP block – LMPTP (human) inhibition. recombinant LMPTP-A, OMFP fluorogenic substrate, fluorescence intensity. inhibition, % at 20 µM. 0.22% of 360,000 active. AID 651560. P24666;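 active = compounds that cut the enzyme signal by at least half of the control window in the single-dose screen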;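 note: plate controls were DMSO wells with enzyme plus substrate for no effect and substrate without enzyme for full effect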
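Test system: LMPTP-A, protein tyrosine phosphatase of low molecular weight; Input: 0.625 nM enzyme; Incubation: 50 min dark incubation at room temperature; Signal: endpoint fluorescence intensity from OMFP dephosphorylation; Read-out basis: % inhibition versus control wells.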
DNMT1 inh – DNMT1 (human) enzyme inhibition; DNMT1 molecular beacon, Hinp1I cleavage, fluorescence; 0.83% of 360,000 active; inhibition (reported as % activation of signal), % at 10 µM; P26358; in the data active = inhibition above about 50%
Scp-1 inhibitor – inhibitors of human Scp-1 phosphatase; Q9GZU7; Recombinant Scp1, phosphopeptide, malachite green phosphate absorbance; inhibition, % at 20 µM; 0.88% of 340,000 active;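 active = inhibition above about 50% at 20 µM, limit read from the data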;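 note: plate controls were DMSO wells with enzyme for no effect and wells lacking enzyme for full effect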
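Test system: SCP-1 catalytic domain; Buffer or medium: Acidic Tris acetate buffer with magnesium and detergent; Also added: Phosphorylated 17-residue peptide substrate; Compound: single 20 µM dose, 1% DMSO; Schedule: enzyme reaction 45 min at room temperature, colour 5 min, stabilisation 30 min; Signal: Phosphate-binding colour reagent, absorbance read at 630 nm.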
Beacon interf DR – counter-screen for DNMT1 inhibitors: spectral interference, dose response; shares compounds with DNMT1 inh; molecular beacon fluorescence; IC50, µM; 200 tested, under 10 active; AID 602382; call rule not given here
DNMT1 confirm – DNMT1 inhibition confirmation, single concentration; inhibition, % at 10 µM; 8% of 2,300 active; AID 602385; shares compounds with DNMT1 inh; DNMT1 molecular beacon HinP1I cleavage, fluorescence;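 active = average inhibition of at least 30% in the single-concentration confirmation test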
Beacon interf – counter-screen for DNMT1 inhibitors: spectral interference. shares compounds with DNMT1 inh. DNMT1 molecular beacon spectral interference counterscreen, fluorescence 485/520. 1% of 2,300 active. activation (fluorescence interference), % at 10 µM;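 active = activation of at least 30% at 10 µM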;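 note: DNMT1 catalytic domain with a HinP1I cleavage step and a FAM/dabcyl DNA beacon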
The depositor's hits bear a star; / = no result shown.

SMILES	SUMO1 PPI mod	STEP block	LMPTP block	DNMT1 inh	Scp-1 inhibitor	DNMT1 confirm	Beacon interf	others
COc1cc(OC)cc(-c2c(-c3cccs3)c3cc(-c4ccc(C(N)=O)cc4)ccc3n2C)c1	-17.1	-1.2	-0.5	54.5*	0.6	0.5	2.0
Cc1cccc(C(=O)OCC(=O)NCc2ccco2)c1	3.4	1.7	-1.4	20.4	24.3	/	/
COc1ccc(/C=N/n2c(C)nc3c([nH]c4ccccc43)c2=O)cc1CN1CCCC(C)(C)C1	-3.2	9.7	1.2	53.9*	-4.1	4.4	2.8
COc1ccc(-n2c(C)cc(/C=C3\C(=O)NN(c4ccccc4)C3=O)c2C)cc1	-16.9	-0.8	2.2	-13.4	-6.3	/	/
Cc1n[nH]c(C)c1CCc1nc2c3ccccc3nc(SCC(N)=O)n2n1	4.7	0.7	-1.4	-0.8	0.3	/	/
O=C(NCc1ccc(F)cc1)c1cc(-c2ccccn2)nc2ccc(S(=O)(=O)N3CCOCC3)cc12	13.4	0.3	0.1	25.4	/	/	/
COc1ccccc1NS(=O)(=O)c1cc2c3c(c1)CCN3C(=O)CC2	1.6	3.4	0.1	84.3*	1.8	2.3	1.9
Cc1ccc(-n2nnnc2SCC(=O)Nc2ccc3c(c2)OCCO3)cc1C	-0.5	-8.6	-0.3	0.9	-0.3	/	/
O=C(Nc1cc2c(oc1=O)CCCC2=O)c1cccc(Cl)c1	-18.4	-7.1	-1.4	-3.1	-2.5	/	/
O=C(CSc1cccc[n+]1[O-])NC1CCCCC1	6.8	-1.8	-1.7	5.2	-0.1	/	/
COc1ccc(NC(=S)NCc2cccnc2)cc1	2.9	-0.4	-1.0	89.0*	3.2	2.6	3.3
COc1ccc(NC(=O)CCCC(=O)OCC(F)(F)C(F)F)cc1	-0.4	-3.6	-0.1	74.9*	0.2	4.2	0.8
O=C(Nc1sc2c(c1C(=O)O)CCCC2)C(=O)N1CCOCC1	-3.2	6.7	-1.4	-3.5	-2.5	/	/
COCc1cc(=O)n2[nH]c(-c3ccsc3-n3c(C)ccc3C)cc2n1	44.9*	-4.6	2.4	68.3*	-2.3	2.0	-0.6
Cc1ccc(N2NC(=O)/C(=C/c3ccc(-c4ccc(Cl)c(C(=O)O)c4)o3)C2=O)cc1	18.1	10.7	5.7	28.9	43.0	/	/
COc1cc2cc(Oc3ccc4ccc(=O)oc4c3)c(=O)oc2cc1O[C@@H]1O[C@H](CO)[C@@H](O)[C@H](O)[C@H]1O	4.2	1.4	1.8	104.7*	24.4	60.9*	-0.5	Beacon interf DR=>99
COc1ccc(N2CCN(C(CNC(=O)C(=O)NCCc3c[nH]c4ccccc34)c3ccco3)CC2)cc1 (configuration not stated)	0.7	-3.3	0.1	77.9*	-7.6	-1.4	-1.4
NS(=O)(=O)c1ccc(NC(=O)CCC(=O)O)cc1	3.8	0.8	-1.2	-4.5	/	/	/
CCN1C(=NCc2ccco2)N[C@@H](c2cccc(F)c2)C(C(=O)OC)=C1C	-0.9	-1.2	0.6	-34.3	43.3	/	/
OC(c1ccccc1)C(Nc1ccccn1)c1ccccc1 (configuration not stated)	-0.2	-1.0	-0.8	55.0*	1.1	1.7	7.7
COc1ccccc1Nc1cc2cc(Br)ccc2c(=O)[nH]1	22.7	17.3	9.3	68.7*	11.4	-0.1	3.3
Cc1cc(C(=O)N/N=C/c2cc(Br)c(Br)o2)n[nH]1	-3.4	17.9	7.0	64.1*	45.7	-1.3	-0.6
CC(C)CNS(=O)(=O)c1ccc(CCC(=O)NC2CCCCC2)cc1	-2.5	-1.7	-0.6	1.6	-10.8	/	/
O=C(CCc1nc2ccccc2c(=O)[nH]1)Nc1nnc(SCc2ccc(Cl)cc2)s1	5.4	1.6	1.0	67.7*	1.3	2.6	-2.8
COc1ccc(-n2c(=O)c(CCC(=O)N3CCN(c4ccccc4O)CC3)nc3ccccc32)cc1	-9.0	1.0	2.9	-11.8	-3.9	/	/
SMILES	SUMO1 PPI mod	STEP block	LMPTP block	DNMT1 inh	Scp-1 inhibitor	DNMT1 confirm	Beacon interf	others
C=CCn1c(SCc2ccc3c(c2)OCO3)nc2scc(-c3ccco3)c2c1=O	24.9	3.3	6.7	103.2*	-9.0	3.7	2.6
COCCOC(=O)c1[nH]c2c(c1C)C(=O)CC(c1ccco1)C2 (configuration not stated)	22.2	0.5	37.5	73.5*	82.7*	4.0	-1.6
CCOc1cc(/C=C2\C(=O)NN(c3ccccc3)C2=O)cc([N+](=O)[O-])c1O	-4.0	2.8	4.8	67.7*	12.8	11.0	1.3
O=C1NC(=S)N/C1=C/c1cccn1-c1ccc([N+](=O)[O-])cc1	-18.3	-2.1	32.2	55.1*	22.9	4.0	-1.0
CCCC[C@@H]1CNC(=O)C(=O)N1CC1CCCCC1	2.0	/	-1.1	/	/	/	/
CS(=O)(=O)C1=NN2C(=N)/C(=C\c3ccc(OC(=O)c4ccco4)cc3)C(=O)N=C2S1	-5.0	4.0	2.1	9.5	34.1	/	/
CCCNC(=O)C[C@H]1C[C@H]2c3cc(NC(=O)Nc4ccc(F)cc4)ccc3O[C@H]2[C@@H](CO)O1	3.7	-0.7	-0.6	-1.8	/	/	/
O=C(Nc1sc2c(c1C(=O)O)CCC2)C(=O)N1CCOCC1	4.6	11.1	4.5	60.8*	43.0	5.8	2.1
C#CCOc1ccc(/C=C2/C(=O)N(c3ccc(S(N)(=O)=O)cc3)N=C2C)cc1OC	26.3	7.4	24.4	39.2	/	/	/
COc1ccc(/C=C2\CCc3c2nc2ccccc2c3C(=O)O)cc1OC	12.8	4.5	0.7	3.8	14.7	/	/
C=CCn1c(NC(=O)c2ccccc2Cl)c(C#N)c2nc3ccccc3nc21	53.0*	4.2	11.8	63.9*	-7.2	-1.2	-3.6
Cc1nc(C)c(C(=O)Nc2nc3c(C)cccc3s2)o1	16.5	7.1	4.9	78.9*	49.1	9.7	-0.5
O=C(O)c1cccc(-c2noc(-c3cccc(Cl)c3)n2)c1	14.3	3.4	-1.0	83.1*	-5.6	0.1	2.0
N#C/C(=C\c1coc2ccccc2c1=O)C(N)=S	-8.6	3.7	0.9	-0.9	-6.9	/	/
C[C@@H]1CN([C@@H](C)CO)S(=O)(=O)c2ccc(Br)cc2O[C@@H]1CN(C)C(=O)c1ccncc1	3.7	-1.2	-2.0	2.0	/	/	/
CCc1ccc(CN(Cc2cccnc2)C(=O)/C=C/c2ccc(OC)cc2)cc1	-27.3	-0.7	2.8	56.8*	10.0	1.6	-0.2
COc1cc(OC)cc(C(=O)/C=C2\Sc3ccccc3N2C)c1	-4.4	0.0	-0.3	3.8	-6.4	/	/
O=C(O)c1ccc2c3c(cccc13)C(=O)N(c1ccccc1)C2=O	-2.9	12.5	5.2	62.9*	41.5	1.9	-1.5
